The list is not random: actives were taken first. Their share in the collection is about 4.6%.
WT yeast gro inh = growth inhibition of WT strain, primary screen, mitochondrial fusion inhibitor project, WT and mutant strains, chemical genetic | mitochondrial fusion phenotypic screen | inhibition, % at 10 µM | actives 2.1% (n = 190,000); in the data active means inhibition above about 58%; tested in S. cerevisiae
Calb biofilm kill = clotrimazole potentiators killing C. albicans biofilm, primary screen, 4-compound mixtures | inhibition, % at 7.6 µM | C. albicans biofilm persisters + clotrimazole, fluorescence viability; primary screen in compound mixtures of four per well | actives 0.02% (n = 120,000);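 active means inhibition above 30.3% in the primary screen of four-compound pools, then above 30% when the compound was retested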;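 further: compounds exposed to preformed 24 h biofilms for 48 h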
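System: C. albicans CAF4-2 wild-type biofilms; Medium: RPMI/MOPS medium, pH 7.0; Reagent: Clotrimazole, 50 µg/mL; Times: biofilm formation 24 h, compound exposure 48 h, 37 °C; Detection: 2-h Alamar Blue fluorescence, 535/590 nm excitation/emission; Evaluation: percent inhibition of biofilm viability.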
RAM inhibit = inhibitors of the yeast RAM network, primary screen, dse1pr::URA3 reporter, 5-FOA selection; actives 1.8% (n = 190,000); inhibition, % at 50 µM; S. cerevisiae dse1pr::URA3 reporter, 5-FOA growth OD615, 2 d; analog-sensitive cbk1-as2 kinase mutant strain;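 active means inhibition above a set limit, 3 SD over mean compound inhibition, cut at about 8.4% in these data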;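 further: inhibition rescues growth on 5-FOA so higher OD means more RAM inhibition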
NCF1 inh = p47phox/p22phox peptide binding inhibitors, primary screen, biochemical, uHTS, NADPH oxidase regulatory subunit | Neutrophil cytosol factor 1 (Homo sapiens), P14598 | actives 0.53% (n = 220,000) | inhibition, % at 24.7 µM | fluorescence polarization, 2 h;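 active means inhibition above about 30%, limit read from the data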
Arbovirus inh = antivirals against arbovirus infection, primary screen, cell-based, full library, 10K replicate subset | actives 0.37% (n = 200,000) | AID 1251, 2008 | arbovirus infection cell-based antiviral screen | inhibition, % at 10 µM; in the data active means inhibition above about 30%
Hck-Nef inh = inhibitors of Nef-activated human Hck kinase, primary screen, biochemical, Z-Lyte FRET, 384-well, Hck-YEEI; Tyrosine-protein kinase HCK (Homo sapiens), P08631; Recombinant Hck-YEEI plus Nef, Z-Lyte FRET kinase assay; inhibition, % at 20 µM; actives 0.68% (n = 220,000); AID 463187, 2010;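 active means Hck-Nef kinase inhibition above about 50%, limit read from the data; inactive means inhibition below that limit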
Target sequence (P08631 whole entry, looked up): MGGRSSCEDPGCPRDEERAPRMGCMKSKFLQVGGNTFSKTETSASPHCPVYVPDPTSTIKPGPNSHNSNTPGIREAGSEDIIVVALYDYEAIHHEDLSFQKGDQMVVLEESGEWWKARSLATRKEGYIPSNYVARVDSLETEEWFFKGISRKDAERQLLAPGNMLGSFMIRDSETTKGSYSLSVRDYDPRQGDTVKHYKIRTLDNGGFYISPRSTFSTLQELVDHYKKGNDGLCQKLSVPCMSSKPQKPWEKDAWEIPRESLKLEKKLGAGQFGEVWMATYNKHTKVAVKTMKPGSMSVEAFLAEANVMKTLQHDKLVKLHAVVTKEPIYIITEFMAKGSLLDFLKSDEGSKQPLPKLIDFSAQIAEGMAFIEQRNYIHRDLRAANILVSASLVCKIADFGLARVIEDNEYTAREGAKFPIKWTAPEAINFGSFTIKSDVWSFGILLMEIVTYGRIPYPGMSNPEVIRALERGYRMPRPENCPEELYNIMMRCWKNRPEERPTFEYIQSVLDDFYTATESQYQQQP
Each line names hits and unclear results; the compound was inactive in the other large screens.

CCN(Cc1ccccc1)C(=O)COC(=O)Cn1cnc2ccccc21	none
COc1ccc(OC)c2c1CCC2=O	none (no result: Calb biofilm kill)
Clc1ccc(OCc2nnc(-c3ccccc3Br)o2)c(Cl)c1	NCF1 inh 43 (no result: Calb biofilm kill)
O=[N+]([O-])c1ccc(OCc2cn([C@@H](CO)c3ccccc3)nn2)c(Br)c1	none (no result: WT yeast gro inh, RAM inhibit, Arbovirus inh)
O=C(Nc1ccccc1N1CCOCC1)c1ccccc1NS(=O)(=O)c1ccc(F)cc1	none (no result: Calb biofilm kill)
Cn1ncc(Cl)c1C(=O)N1CCOCC1	none
CCOc1ccc(N/C=C/C(=O)c2ccccc2)c([N+](=O)[O-])c1	NCF1 inh 30.8
CC1=C/C(=N\NC(=S)NCc2ccccc2)CC1	none
C/C(=N\NC(=O)c1ccc(NS(=O)(=O)c2cccs2)cc1)c1cccs1	none
Cc1ccc(C(=O)Nc2cccnc2N2CCN(C)CC2)cc1	none
O=C(CCCCl)NC(=S)Nc1ccc(N2CCOCC2)cc1	none (no result: WT yeast gro inh, RAM inhibit, Arbovirus inh)
COc1cccc2oc(-c3ccco3)cc(=O)c12	none
Clc1cccc(-c2cc3nc4c(c(N5CCN(c6cnccn6)CC5)n3n2)CCCC4)c1	WT yeast gro inh 70.2
COc1ccccc1-n1cnc2sc(-c3ccccc3)cc2c1=O	WT yeast gro inh 75 (no result: Calb biofilm kill)
COc1ccc(NC(=O)Nc2nnc(-c3ccncc3)s2)cc1	none
Cn1c(N)c(C(=O)COC(=O)C2CCCN2C(=O)c2cccs2)c(=O)n(C)c1=O (stereo not given)	none
O=C(CN1CCCC1)N1c2ccccc2Sc2ccccc21	none (no result: Calb biofilm kill)
COc1cccc(C2C(C(C)=O)=C(O)C(=O)N2CCNCCO)c1 (stereo not given)	none
O=C(/C=C/c1ccc(Cl)cc1Cl)N(Cc1ccc(Cl)cc1)C1CCS(=O)(=O)C1 (stereo not given)	WT yeast gro inh 59
CCOC(=O)CSc1nnc(CSc2nc3sc4c(c3c(=O)[nH]2)CCC4)n1C	RAM inhibit 8.7 (no result: Calb biofilm kill)
COC(=O)c1c(C)oc(C)c1S(=O)(=O)N(Cc1ccccc1)C(C)C	none (no result: WT yeast gro inh, RAM inhibit, Arbovirus inh)
CC(C)N(Cc1nc(-c2ccccc2)no1)C(=O)c1ccc(Cl)cc1	NCF1 inh 58.7 (no result: Calb biofilm kill)
Cc1cccc(C)c1Nc1nnc(SCc2cn3cccc(C)c3n2)s1	none
COc1ccc(N2CCN(c3oc(-c4ccccc4OC)nc3C#N)CC2)cc1	NCF1 inh 54 (no result: Calb biofilm kill)
c1ccc(CC2CCN(c3nnnn3-c3ccccc3)CC2)cc1	WT yeast gro inh 62 (no result: Calb biofilm kill)
Cc1cc(C)c(C#N)c(SCc2ccc(F)cc2)n1	none
C/C(=N\NC(=S)NC(C)C)c1ccccc1OC(F)F	none
CCOC(=O)CSc1nc2c(sc(=S)n2-c2ccccc2)c(=O)[nH]1	none
COC(=O)C1=C(C)N(CCc2ccccc2)C(=O)/C1=C\c1ccco1	RAM inhibit 11
O=C(Nc1ccc(N2CCCCC2)c(Cl)c1)c1ccc2c(c1)OCCO2	WT yeast gro inh 68.5 (no result: Calb biofilm kill)
COc1ccc([N+](=O)[O-])cc1NC(=O)CSc1ccc2ccccc2c1	RAM inhibit 8.4
COc1cc(/C=N/NC(=O)CSc2ccccn2)ccc1OC(C)C	none (no result: WT yeast gro inh, RAM inhibit, Arbovirus inh)
C=CCOC(=O)C1=C(C)NC(SCC(N)=O)=C(C#N)C1c1ccc(C)cc1 (stereo not given)	none (no result: WT yeast gro inh, RAM inhibit, Arbovirus inh)
CCOc1ccc(-n2c(=S)sc3c(=O)[nH]c(SCC(=O)C(C)(C)C)nc32)cc1	Arbovirus inh 33
Cc1cccc2cc(-c3ccccc3)c(-c3ccccc3)c[n+]12	WT yeast gro inh 72, NCF1 inh 49
COc1cccc(Nc2c3c(nc4c(-c5ccccc5)c(C)nn24)CCC3)c1	WT yeast gro inh 67
CC(Nc1nc(-c2ccc3c(c2)NC(=O)CO3)cs1)c1ccccc1 (stereo not given)	Hck-Nef inh 137.4
O=c1c2ccccc2sn1-c1nccs1	NCF1 inh 104
CC1CCCN(C(=O)Cc2cn(Cc3cccc(Cl)c3)c3ccccc23)C1 (stereo not given)	WT yeast gro inh 72.6
CCOc1ccccc1C(=O)Nc1cc(OC)ccc1OC	WT yeast gro inh 63 (no result: Calb biofilm kill)
O=C(NN1C(=O)/C(=C/c2cccs2)SC1=S)c1ccncc1	none (no result: WT yeast gro inh, RAM inhibit, Arbovirus inh)
N#Cc1c(N)nc(SCC(=O)OCc2ccccc2)c(C#N)c1-c1ccco1	none (no result: Calb biofilm kill)
COc1ccc(COc2cc(-c3cccc(OC)c3)nc3ccc(NC(=O)c4ccc(N(C)C)cc4)cc23)cc1	none
O=C(COC(=O)c1ccc(=O)n(Cc2ccccc2)n1)Nc1ccc2c(c1)OCCO2	none (no result: Calb biofilm kill)
COc1ccccc1NC(=O)CN1CCN(CC(=O)Nc2ccc(Cl)c(C(F)(F)F)c2)CC1	none (no result: Calb biofilm kill)
Cc1ccc(S(=O)(=O)/N=C2/C=C(Sc3ncn[nH]3)C(=O)c3ccccc32)c(C)c1	NCF1 inh 37
COc1ccc(/C=N/N(C(C)=O)c2nc(-c3ccc(C)cc3)cs2)cc1	RAM inhibit 9.3 (no result: Calb biofilm kill)
CC(=O)c1cc(F)c(N2CCN(C(=O)COc3ccc(F)cc3)CC2)cc1C	none
Cc1cccc(NC(=O)CN2C(=O)N/C(=C\c3ccc(-c4cccc(C(=O)O)c4)o3)C2=O)c1	Hck-Nef inh 80 (not shown: WT yeast gro inh, RAM inhibit, Arbovirus inh)
COc1ccccc1N1CCN(C(=O)COc2ccc(S(=O)(=O)NC(C)C)cc2)CC1	none
CS(=O)(=O)N(Cc1ccccc1)c1ccc(C(=O)Nc2ccc3c(c2)OCO3)cc1	none (no result: Calb biofilm kill)
COc1ccc(NC(=O)CNc2cccc(C#N)c2)cc1Cl	WT yeast gro inh 71 (no result: Calb biofilm kill)
O=C(Cn1c(NCCO)nc2ccccc21)N1CCN(Cc2ccccc2)CC1	none
O=C(/C=C/c1ccc(Cl)cc1Cl)N1CCN(c2ccccc2[N+](=O)[O-])CC1	RAM inhibit 8.6
CCc1ccc(CCC(=O)Nc2ccccc2C(=O)O)o1	WT yeast gro inh 77, Arbovirus inh 38 (no result: Calb biofilm kill)
Cc1cccc(C(C)(C)C)c1OCCCCN1CCCC1	none (no result: Calb biofilm kill)
Cc1ncc(CO)c(/C=N/NC(=S)Nc2ccc(C(C)C)cc2)c1O	none (no result: WT yeast gro inh, RAM inhibit, Arbovirus inh)
Cc1csc(=Nc2ccc(S(=O)(=O)N3CCOCC3)cc2)n1Cc1ccco1	none (no result: Calb biofilm kill)
N#CCCn1nc(-c2ccc(Br)cc2)cc1Nc1ccccc1NC(=O)C(F)(F)F	RAM inhibit 10
Cc1ccc(O)c(C(=O)c2cnc3c(c2)COc2ccc(C)cc2-3)c1	RAM inhibit 8.7
O=S(=O)(O)c1nc2ccccc2n1Cc1ccccc1	none (no result: Calb biofilm kill)
Cc1ccc2[nH]c3c(c2c1)CCN1C(=O)OC(C)(C)C31C (stereo not given)	none
c1cn2cc(-c3ccc4c(c3)OCO4)nc2s1	WT yeast gro inh 79 (no result: Calb biofilm kill)
CN1/C(=C\C(=S)NC(=O)c2cccc(Br)c2)C(C)(C)c2ccccc21	WT yeast gro inh 65, RAM inhibit 8.9
COc1ccc(C2CC(c3cccs3)=NN2C(=O)c2ccc(Br)o2)cc1 (stereo not given)	WT yeast gro inh 64
O=c1c2c3c(sc2nc2n1CCC2)CCC3	WT yeast gro inh 61 (no result: Calb biofilm kill)
COC(=O)CCC(=O)NC(=S)Nc1ccc(S(=O)(=O)N2CCCC2)cc1	none

Bioassay records as filed in PubChem BioAssay.
